Biological target: Histone deacetylase 9 (Homo sapiens, UniProt Q9UKV0)
Sequence (Q9UKV0 whole entry): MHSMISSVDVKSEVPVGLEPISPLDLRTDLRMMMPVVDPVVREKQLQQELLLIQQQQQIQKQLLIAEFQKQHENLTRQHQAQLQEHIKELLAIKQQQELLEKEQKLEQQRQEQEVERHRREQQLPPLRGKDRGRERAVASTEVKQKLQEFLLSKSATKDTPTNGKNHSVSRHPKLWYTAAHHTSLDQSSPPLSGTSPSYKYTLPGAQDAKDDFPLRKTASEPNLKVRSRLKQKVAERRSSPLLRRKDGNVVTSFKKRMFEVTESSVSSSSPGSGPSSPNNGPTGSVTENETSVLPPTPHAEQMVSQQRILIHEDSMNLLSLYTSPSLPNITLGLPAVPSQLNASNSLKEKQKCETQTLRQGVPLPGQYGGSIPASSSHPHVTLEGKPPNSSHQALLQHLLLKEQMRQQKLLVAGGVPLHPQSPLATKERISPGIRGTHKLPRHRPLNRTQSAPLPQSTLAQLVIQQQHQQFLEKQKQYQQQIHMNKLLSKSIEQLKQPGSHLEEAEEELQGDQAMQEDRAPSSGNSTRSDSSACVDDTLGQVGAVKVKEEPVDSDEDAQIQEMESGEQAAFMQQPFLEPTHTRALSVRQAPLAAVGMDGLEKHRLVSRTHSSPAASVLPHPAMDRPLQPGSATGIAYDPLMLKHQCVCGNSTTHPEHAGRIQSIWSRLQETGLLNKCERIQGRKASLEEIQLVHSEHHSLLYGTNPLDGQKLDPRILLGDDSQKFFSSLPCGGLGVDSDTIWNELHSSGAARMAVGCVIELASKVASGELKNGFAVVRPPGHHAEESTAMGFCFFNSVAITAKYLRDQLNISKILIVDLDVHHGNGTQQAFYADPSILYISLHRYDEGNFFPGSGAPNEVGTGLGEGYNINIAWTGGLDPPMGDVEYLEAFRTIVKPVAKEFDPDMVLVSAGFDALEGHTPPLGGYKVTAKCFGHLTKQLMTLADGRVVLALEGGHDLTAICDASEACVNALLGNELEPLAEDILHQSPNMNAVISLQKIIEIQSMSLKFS
Assay: Inhibition of human HDAC9 using fluorogenic tetrapeptide RHKKAc as substrate
Details: not given
With `O=C(/C=C/c1ccc(-c2ccc(O)c(C34CC5CC(CC(C5)C3)C4)c2)cc1)NO` the IC50 was 41.4 µM.
Work on `O=C(/C=C/c1ccc(-c2ccc(O)cc2)cc1)NO` yielded an IC50 of 8.92 µM.
`COc1ccc(-c2ccc(/C=C/C(=O)NO)cc2)cc1` showed an IC50 of 39.3 µM.

Biological target: Histone deacetylase 1 (Homo sapiens, UniProt Q13547)
Sequence (Q13547 whole entry): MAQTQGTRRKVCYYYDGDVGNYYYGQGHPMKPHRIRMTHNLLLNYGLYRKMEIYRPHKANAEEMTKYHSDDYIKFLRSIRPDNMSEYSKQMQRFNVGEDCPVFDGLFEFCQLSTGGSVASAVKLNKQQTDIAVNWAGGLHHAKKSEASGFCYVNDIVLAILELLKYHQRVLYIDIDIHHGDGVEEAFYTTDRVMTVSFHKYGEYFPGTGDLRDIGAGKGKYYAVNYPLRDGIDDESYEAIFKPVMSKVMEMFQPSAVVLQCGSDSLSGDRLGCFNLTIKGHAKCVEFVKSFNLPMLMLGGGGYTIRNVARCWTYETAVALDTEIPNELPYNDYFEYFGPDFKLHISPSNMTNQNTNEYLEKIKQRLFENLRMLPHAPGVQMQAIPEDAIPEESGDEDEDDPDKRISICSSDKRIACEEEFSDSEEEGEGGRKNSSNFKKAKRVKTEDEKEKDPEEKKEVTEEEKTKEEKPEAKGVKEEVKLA
Assay: Inhibition of human HDAC1 using fluorogenic tetrapeptide RHKKAc as substrate
Details: not given
Work on `O=C(/C=C/c1ccc(-c2ccc(O)c(C34CC5CC(CC(C5)C3)C4)c2)cc1)NO` yielded an IC50 of over 100 µM.
`O=C(/C=C/c1ccc(-c2ccc(O)cc2)cc1)NO` showed an IC50 of 5.51 µM.
Molecule `COc1ccc(-c2ccc(/C=C/C(=O)NO)cc2)cc1` has an IC50 of 8.55 µM.

System: not listed separately
Assay: Antiproliferative activity against p53 defective cis-platinum-resistant human IGROV1/Pt1 cells assessed as growth inhibition after 72 hrs
Assay type: functional, cell-based
Details: IGROV-1/Pt1, 72 h
Summary of the method: (§1)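 Log-phase cells seeded in duplicate in 6-well plates; drug added 24 h after seeding. Cells harvested 72 h after drug exposure and counted with a cell counter. IC50 = drug concentration giving 50% reduction in cell number versus untreated control.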
Molecule `O=C(NO)c1ccc2cc(-c3ccc(O)c(C45CC6CC(CC(C6)C4)C5)c3)ccc2c1` has an IC50 of 1.1 µM.
In the case of `O=C(/C=C/c1ccc(-c2cccc(C34CC5CC(CC(C5)C3)C4)c2)cc1)NO`, the IC50 is reported as 5.7 µM.
`O=C(/C=C/c1ccc(-c2ccc(O)c(C34CC5CC(CC(C5)C3)C4)c2)cc1)NO` gave an IC50 of 1.3 µM.

System: HCT-116
Assay: Antiproliferative activity against human HCT116 cells assessed as growth inhibition after 72 hrs
Assay type: functional, cell-based
Details: HCT-116, 72 h
Summary of the method: as §1
`O=C(NO)c1ccc2cc(-c3ccc(O)c(C45CC6CC(CC(C6)C4)C5)c3)ccc2c1` gave an IC50 of 0.7 µM.
In the case of `O=C(/C=C/c1ccc(-c2cccc(C34CC5CC(CC(C5)C3)C4)c2)cc1)NO`, the IC50 is reported as 10.3 µM.
For `O=C(/C=C/c1ccc(-c2ccc(O)c(C34CC5CC(CC(C5)C3)C4)c2)cc1)NO`, the IC50 was 0.58 µM.

Biological target: T1, Polyamine deacetylase HDAC10 (Homo sapiens, UniProt Q969S8)
T1 sequence (Q969S8 whole entry): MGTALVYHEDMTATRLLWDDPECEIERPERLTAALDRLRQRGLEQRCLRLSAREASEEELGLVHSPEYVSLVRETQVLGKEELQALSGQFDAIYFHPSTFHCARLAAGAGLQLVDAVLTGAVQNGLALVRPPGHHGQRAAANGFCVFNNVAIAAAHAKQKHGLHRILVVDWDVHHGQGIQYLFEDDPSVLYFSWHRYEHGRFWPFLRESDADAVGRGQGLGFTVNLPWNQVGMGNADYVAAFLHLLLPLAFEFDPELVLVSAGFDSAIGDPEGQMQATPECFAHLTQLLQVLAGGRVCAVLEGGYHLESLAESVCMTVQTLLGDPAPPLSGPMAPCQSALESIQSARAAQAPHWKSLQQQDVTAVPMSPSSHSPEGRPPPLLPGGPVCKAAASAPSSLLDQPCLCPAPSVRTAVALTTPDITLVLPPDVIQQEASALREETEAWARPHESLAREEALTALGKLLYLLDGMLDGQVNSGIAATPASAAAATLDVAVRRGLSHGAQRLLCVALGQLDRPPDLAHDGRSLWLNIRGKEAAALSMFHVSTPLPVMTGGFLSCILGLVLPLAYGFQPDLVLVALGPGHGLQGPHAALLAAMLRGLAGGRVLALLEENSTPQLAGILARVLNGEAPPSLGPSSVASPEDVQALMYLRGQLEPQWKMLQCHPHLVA
Assay: Inhibition of human HDAC10 using fluorogenic tetrapeptide RHKKAc as substrate
Details: not given
For `O=C(/C=C/c1ccc(-c2ccc(O)c(C34CC5CC(CC(C5)C3)C4)c2)cc1)NO`, the IC50 was over 100 µM.
Molecule `O=C(/C=C/c1ccc(-c2ccc(O)cc2)cc1)NO` has an IC50 of 11 µM.
`COc1ccc(-c2ccc(/C=C/C(=O)NO)cc2)cc1` gave an IC50 of 91 µM.

System: IGROV-1
Assay: Antiproliferative activity against human IGROV1 cells assessed as growth inhibition after 72 hrs
Assay type: functional, cell-based
Details: IGROV-1, 72 h
Summary of the method: as §1
`O=C(NO)c1ccc2cc(-c3ccc(O)c(C45CC6CC(CC(C6)C4)C5)c3)ccc2c1` gave an IC50 of 0.65 µM.
`O=C(/C=C/c1ccc(-c2cccc(C34CC5CC(CC(C5)C3)C4)c2)cc1)NO` showed an IC50 of 1.23 µM.
`O=C(/C=C/c1ccc(-c2ccc(O)c(C34CC5CC(CC(C5)C3)C4)c2)cc1)NO` gave an IC50 of 1.1 µM.

System: IGROV-1
Assay: Cell cycle arrest in human IGROV1 cells assessed as accumulation at S phase at IC80 after 24 hrs by propidium iodide staining-based flow cytometry (reference value: 36.81%)
Assay type: functional
Details: not given
Summary of the method: (§2)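 Cell-cycle distribution in IGROV-1 cells read by flow cytometry of propidium iodide–stained cells.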
Molecule `COc1ccc(-c2ccc(/C=C/C(=O)NO)cc2)cc1` has an Activity of 55.84%.

Biological target: T2, Protein deacetylase HDAC6 (Homo sapiens, UniProt Q9UBN7)
T2 sequence (Q9UBN7 whole entry): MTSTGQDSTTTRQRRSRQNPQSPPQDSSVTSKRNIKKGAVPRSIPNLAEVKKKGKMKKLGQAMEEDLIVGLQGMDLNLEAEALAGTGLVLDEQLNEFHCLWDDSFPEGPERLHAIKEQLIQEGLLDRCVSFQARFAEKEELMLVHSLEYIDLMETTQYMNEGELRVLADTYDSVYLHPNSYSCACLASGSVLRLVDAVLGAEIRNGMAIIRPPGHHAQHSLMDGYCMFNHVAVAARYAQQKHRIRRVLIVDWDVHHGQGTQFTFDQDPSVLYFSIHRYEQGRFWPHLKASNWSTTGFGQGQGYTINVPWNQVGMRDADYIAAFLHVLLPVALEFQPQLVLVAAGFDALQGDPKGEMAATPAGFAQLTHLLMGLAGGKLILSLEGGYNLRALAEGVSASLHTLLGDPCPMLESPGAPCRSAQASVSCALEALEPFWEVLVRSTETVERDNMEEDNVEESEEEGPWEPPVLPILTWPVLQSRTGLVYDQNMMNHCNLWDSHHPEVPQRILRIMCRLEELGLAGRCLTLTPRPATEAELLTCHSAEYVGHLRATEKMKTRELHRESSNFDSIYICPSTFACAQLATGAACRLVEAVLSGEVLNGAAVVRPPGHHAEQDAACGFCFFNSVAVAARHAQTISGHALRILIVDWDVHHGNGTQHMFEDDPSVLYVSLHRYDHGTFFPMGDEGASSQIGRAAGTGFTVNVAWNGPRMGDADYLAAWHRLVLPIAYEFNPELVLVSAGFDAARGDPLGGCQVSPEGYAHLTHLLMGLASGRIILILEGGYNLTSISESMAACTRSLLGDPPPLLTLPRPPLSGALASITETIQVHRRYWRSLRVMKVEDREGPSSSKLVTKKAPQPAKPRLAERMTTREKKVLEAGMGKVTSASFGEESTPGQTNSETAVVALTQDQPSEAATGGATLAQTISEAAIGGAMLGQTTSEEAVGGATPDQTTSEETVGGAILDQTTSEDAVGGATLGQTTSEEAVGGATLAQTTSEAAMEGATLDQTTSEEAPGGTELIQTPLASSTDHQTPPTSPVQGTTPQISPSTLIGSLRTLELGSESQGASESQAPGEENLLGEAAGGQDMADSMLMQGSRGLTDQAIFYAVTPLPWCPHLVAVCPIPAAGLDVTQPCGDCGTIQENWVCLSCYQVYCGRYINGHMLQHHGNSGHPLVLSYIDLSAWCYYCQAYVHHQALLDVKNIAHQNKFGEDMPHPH
Assay: Inhibition of human HDAC6 using fluorogenic tetrapeptide RHKKAc as substrate
Details: not given
In the case of `O=C(/C=C/c1ccc(-c2ccc(O)c(C34CC5CC(CC(C5)C3)C4)c2)cc1)NO`, the IC50 is reported as 2.8 µM.
`O=C(/C=C/c1ccc(-c2ccc(O)cc2)cc1)NO` gave an IC50 of 0.0418 µM.
In the case of `COc1ccc(-c2ccc(/C=C/C(=O)NO)cc2)cc1`, the IC50 is reported as 0.0368 µM.

System: IGROV-1
Assay: Cell cycle arrest in human IGROV1 cells assessed as accumulation at G1 phase at IC80 after 24 hrs by propidium iodide staining-based flow cytometry (reference value: 49.98%)
Assay type: functional
Details: not given
Summary of the method: as §2
`COc1ccc(-c2ccc(/C=C/C(=O)NO)cc2)cc1` gave an Activity of 42.05%.

Biological target: Histone deacetylase 4 (Homo sapiens, UniProt P56524)
Sequence (P56524 whole entry): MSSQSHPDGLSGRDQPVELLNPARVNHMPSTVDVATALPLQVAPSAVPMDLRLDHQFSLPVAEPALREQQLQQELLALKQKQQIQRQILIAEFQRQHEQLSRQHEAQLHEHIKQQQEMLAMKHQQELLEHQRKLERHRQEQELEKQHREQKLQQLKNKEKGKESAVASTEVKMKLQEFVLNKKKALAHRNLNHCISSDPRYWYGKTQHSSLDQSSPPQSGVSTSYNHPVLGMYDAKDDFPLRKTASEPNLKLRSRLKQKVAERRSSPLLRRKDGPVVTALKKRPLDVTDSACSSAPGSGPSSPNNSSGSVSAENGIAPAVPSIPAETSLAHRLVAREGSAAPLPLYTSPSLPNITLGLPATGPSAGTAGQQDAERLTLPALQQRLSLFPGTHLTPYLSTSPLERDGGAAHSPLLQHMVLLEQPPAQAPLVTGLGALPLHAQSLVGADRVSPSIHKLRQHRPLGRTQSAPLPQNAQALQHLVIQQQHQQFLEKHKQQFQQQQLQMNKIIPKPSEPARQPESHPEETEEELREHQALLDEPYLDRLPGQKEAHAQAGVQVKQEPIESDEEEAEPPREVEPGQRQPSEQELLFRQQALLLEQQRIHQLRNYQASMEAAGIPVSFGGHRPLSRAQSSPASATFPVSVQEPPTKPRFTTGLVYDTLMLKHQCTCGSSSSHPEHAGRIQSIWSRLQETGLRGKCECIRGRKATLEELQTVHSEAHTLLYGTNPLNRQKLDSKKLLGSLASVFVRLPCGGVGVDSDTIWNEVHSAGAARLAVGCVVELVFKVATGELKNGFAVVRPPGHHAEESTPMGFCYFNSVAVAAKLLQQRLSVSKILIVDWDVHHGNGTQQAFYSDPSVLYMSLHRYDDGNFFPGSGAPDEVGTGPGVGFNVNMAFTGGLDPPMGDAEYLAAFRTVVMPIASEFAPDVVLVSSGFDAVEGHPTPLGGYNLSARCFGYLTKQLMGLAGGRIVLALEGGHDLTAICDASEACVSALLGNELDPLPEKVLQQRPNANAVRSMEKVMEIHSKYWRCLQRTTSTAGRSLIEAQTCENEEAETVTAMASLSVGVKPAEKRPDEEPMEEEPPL
Assay: Inhibition of human HDAC4 using fluorogenic tetrapeptide RHKKAc as substrate
Details: not given
`O=C(/C=C/c1ccc(-c2ccc(O)c(C34CC5CC(CC(C5)C3)C4)c2)cc1)NO` showed an IC50 of 61.4 µM.
With `O=C(/C=C/c1ccc(-c2ccc(O)cc2)cc1)NO` the IC50 was 17.1 µM.
`COc1ccc(-c2ccc(/C=C/C(=O)NO)cc2)cc1` showed an IC50 of 99.4 µM.

Biological target: Histone deacetylase 3 (Homo sapiens, UniProt O15379)
Sequence (O15379 whole entry): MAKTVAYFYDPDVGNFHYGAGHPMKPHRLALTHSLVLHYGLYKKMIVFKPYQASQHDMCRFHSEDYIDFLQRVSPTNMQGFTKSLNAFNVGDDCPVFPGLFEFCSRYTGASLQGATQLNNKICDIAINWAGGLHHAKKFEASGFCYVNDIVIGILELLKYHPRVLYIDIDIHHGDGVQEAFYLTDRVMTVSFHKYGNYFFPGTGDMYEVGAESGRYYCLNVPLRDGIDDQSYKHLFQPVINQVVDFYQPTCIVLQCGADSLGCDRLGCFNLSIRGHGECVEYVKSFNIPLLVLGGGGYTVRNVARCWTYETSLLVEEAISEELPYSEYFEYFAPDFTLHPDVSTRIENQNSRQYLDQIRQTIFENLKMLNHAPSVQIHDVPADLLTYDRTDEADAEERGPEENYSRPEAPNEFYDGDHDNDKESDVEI
Assay: not given
Details: not given
`O=C(/C=C/c1ccc(-c2ccc(O)c(C34CC5CC(CC(C5)C3)C4)c2)cc1)NO` showed an IC50 of 55.6 µM.
Molecule `O=C(/C=C/c1ccc(-c2ccc(O)cc2)cc1)NO` has an IC50 of 4.57 µM.
Work on `COc1ccc(-c2ccc(/C=C/C(=O)NO)cc2)cc1` yielded an IC50 of 84.5 µM.

Biological target: Histone deacetylase 2 (Homo sapiens, UniProt Q92769)
Sequence (Q92769 whole entry): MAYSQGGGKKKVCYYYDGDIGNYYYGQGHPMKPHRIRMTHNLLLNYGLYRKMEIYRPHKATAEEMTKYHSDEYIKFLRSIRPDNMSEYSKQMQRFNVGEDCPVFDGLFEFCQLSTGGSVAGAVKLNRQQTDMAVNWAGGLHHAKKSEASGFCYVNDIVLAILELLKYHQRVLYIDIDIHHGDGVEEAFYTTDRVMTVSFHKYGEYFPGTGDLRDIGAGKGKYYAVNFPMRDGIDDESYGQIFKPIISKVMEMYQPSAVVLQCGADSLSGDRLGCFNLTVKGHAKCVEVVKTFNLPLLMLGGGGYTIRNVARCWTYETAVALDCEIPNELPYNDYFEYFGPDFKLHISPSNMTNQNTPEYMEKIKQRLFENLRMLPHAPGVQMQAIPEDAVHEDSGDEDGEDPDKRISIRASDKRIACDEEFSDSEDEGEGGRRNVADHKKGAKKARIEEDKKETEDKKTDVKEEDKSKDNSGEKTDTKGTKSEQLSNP
Assay: not given
Assay type: cell-based, HeLa
Details: not given
With `O=C(/C=C/c1ccc(-c2cccc(C34CC5CC(CC(C5)C3)C4)c2)cc1)NO` the IC50 was over 10 µM.
For `O=C(/C=C/c1ccc(-c2ccc(O)c(C34CC5CC(CC(C5)C3)C4)c2)cc1)NO`, the IC50 was 2.64 µM.

System: not listed separately
Assay: cells
Assay type: functional, cell-based
Details: Homo sapiens, NCI-H460, 72 h
Work on `O=C(NO)c1ccc2cc(-c3ccc(O)c(C45CC6CC(CC(C6)C4)C5)c3)ccc2c1` yielded an IC50 of 1 µM.
`O=C(/C=C/c1ccc(-c2cccc(C34CC5CC(CC(C5)C3)C4)c2)cc1)NO` showed an IC50 of over 10 µM.
With `O=C(/C=C/c1ccc(-c2ccc(O)c(C34CC5CC(CC(C5)C3)C4)c2)cc1)NO` the IC50 was 0.83 µM.

System: IGROV-1
Assay: Induction of apoptosis in human IGROV1 cells at IC80 after 72 hrs by TUNEL and flow cytometry analysis (reference value: 4%)
Assay type: functional
Details: not given
`COc1ccc(-c2ccc(/C=C/C(=O)NO)cc2)cc1` showed an Activity of 90%.

Biological target: Histone deacetylase 5 (Homo sapiens, UniProt Q9UQL6)
Sequence (Q9UQL6 whole entry): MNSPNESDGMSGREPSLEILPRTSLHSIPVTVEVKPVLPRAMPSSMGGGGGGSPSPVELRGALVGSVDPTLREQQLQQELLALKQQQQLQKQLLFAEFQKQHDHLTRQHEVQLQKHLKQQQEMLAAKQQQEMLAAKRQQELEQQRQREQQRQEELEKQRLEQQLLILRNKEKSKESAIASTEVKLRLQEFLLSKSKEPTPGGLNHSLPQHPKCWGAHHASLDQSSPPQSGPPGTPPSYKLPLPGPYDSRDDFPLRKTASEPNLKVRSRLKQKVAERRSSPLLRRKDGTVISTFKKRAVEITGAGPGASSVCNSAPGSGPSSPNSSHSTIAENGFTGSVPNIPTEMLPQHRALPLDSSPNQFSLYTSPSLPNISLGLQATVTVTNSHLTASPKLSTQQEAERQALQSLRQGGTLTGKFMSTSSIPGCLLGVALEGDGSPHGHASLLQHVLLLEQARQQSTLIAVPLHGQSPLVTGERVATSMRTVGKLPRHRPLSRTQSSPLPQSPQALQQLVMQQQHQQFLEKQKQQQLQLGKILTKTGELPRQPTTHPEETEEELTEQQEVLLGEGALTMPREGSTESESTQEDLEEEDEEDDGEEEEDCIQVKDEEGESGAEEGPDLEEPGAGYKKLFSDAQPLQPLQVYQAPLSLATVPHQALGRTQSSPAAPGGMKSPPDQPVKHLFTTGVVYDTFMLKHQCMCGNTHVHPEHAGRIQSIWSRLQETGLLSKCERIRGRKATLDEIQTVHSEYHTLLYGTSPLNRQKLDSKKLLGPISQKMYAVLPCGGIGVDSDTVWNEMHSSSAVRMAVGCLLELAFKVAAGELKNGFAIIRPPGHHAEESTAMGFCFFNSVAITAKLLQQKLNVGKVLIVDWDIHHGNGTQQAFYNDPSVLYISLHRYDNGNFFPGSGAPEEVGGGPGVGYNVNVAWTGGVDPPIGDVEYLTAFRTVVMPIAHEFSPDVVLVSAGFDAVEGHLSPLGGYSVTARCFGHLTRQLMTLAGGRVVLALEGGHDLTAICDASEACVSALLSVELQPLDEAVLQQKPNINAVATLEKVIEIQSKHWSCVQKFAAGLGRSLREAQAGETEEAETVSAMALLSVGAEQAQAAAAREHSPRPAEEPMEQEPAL
Assay: Inhibition of human HDAC5 using fluorogenic tetrapeptide RHKKAc as substrate
Details: not given
`O=C(/C=C/c1ccc(-c2ccc(O)c(C34CC5CC(CC(C5)C3)C4)c2)cc1)NO` showed an IC50 of 78.4 µM.
For `O=C(/C=C/c1ccc(-c2ccc(O)cc2)cc1)NO`, the IC50 was 11.2 µM.
In the case of `COc1ccc(-c2ccc(/C=C/C(=O)NO)cc2)cc1`, the IC50 is reported as 29.6 µM.

Biological target: T3, Histone deacetylase 8 (Homo sapiens, UniProt Q9BY41)
T3 sequence (Q9BY41 whole entry): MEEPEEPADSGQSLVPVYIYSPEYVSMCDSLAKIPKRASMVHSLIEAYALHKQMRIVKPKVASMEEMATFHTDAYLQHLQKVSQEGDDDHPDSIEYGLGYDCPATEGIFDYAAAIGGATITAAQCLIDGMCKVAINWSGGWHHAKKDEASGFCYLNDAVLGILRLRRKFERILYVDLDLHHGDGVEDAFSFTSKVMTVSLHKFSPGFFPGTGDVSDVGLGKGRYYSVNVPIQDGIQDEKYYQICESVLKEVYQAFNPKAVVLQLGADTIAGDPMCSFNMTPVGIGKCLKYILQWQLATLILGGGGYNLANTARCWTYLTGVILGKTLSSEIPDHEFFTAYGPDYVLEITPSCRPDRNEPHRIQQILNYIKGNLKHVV
Assay: Inhibition of human HDAC8 using fluorogenic tetrapeptide RHKKAc as substrate
Details: not given
Work on `O=C(/C=C/c1ccc(-c2ccc(O)c(C34CC5CC(CC(C5)C3)C4)c2)cc1)NO` yielded an IC50 of 6.96 µM.
In the case of `O=C(/C=C/c1ccc(-c2ccc(O)cc2)cc1)NO`, the IC50 is reported as 0.162 µM.
Work on `COc1ccc(-c2ccc(/C=C/C(=O)NO)cc2)cc1` yielded an IC50 of 0.0698 µM.

Biological target: T4, Histone deacetylase 11 (Homo sapiens, UniProt Q96DB2)
T4 sequence (Q96DB2 whole entry): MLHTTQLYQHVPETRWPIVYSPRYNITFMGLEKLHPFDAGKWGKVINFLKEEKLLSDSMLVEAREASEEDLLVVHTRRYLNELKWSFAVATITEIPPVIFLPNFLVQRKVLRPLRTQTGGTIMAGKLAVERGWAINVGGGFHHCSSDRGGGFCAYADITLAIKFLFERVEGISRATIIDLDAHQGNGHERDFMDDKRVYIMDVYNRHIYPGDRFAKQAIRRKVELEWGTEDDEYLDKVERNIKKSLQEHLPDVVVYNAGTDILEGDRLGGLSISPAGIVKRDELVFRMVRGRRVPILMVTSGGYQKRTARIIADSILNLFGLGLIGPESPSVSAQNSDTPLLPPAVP
Assay: Inhibition of human HDAC11 using fluorogenic tetrapeptide RHKKAc as substrate
Details: not given
In the case of `O=C(/C=C/c1ccc(-c2ccc(O)c(C34CC5CC(CC(C5)C3)C4)c2)cc1)NO`, the IC50 is reported as 57.2 µM.
`O=C(/C=C/c1ccc(-c2ccc(O)cc2)cc1)NO` showed an IC50 of 5.01 µM.
With `COc1ccc(-c2ccc(/C=C/C(=O)NO)cc2)cc1` the IC50 was 73 µM.

System: not listed separately
Assay: Cell cycle arrest in human IGROV1 cells assessed as accumulation at G2/M phase at IC80 after 24 hrs by propidium iodide staining-based flow cytometry (reference value: 13.21%)
Assay type: functional
Details: IGROV-1
Summary of the method: as §2
With `COc1ccc(-c2ccc(/C=C/C(=O)NO)cc2)cc1` the Activity was 2.11%.
